Here are results for 74 sequences from the array DNA melting data of Ke et al. (doi:10.1101/2024.01.08.574731).

Data set [1] in a line: folding enthalpy; higher = less favourable; fluorescence melt of hairpins on a sequencing array, two-state fit. The settings on record: sodium 0.088 M. In a few lines: (§1)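 Hairpins were imaged by Cy3 fluorescence on a sequenced MiSeq flow cell with annealed Cy3 and quencher oligos, in 50 mM Na-HEPES pH 8.0, 25 mM NaCl, in 2.5 °C steps up to 60 °C. Bootstrapped two-state fits of normalised signals gave melting temperature and folding enthalpy. Four replicates were combined by inverse variance, and fitted temperatures were raised by 9.35 °C to match UV melts.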

Data set [2] in a line: melting temperature; fluorescence melt of hairpins on a sequencing array, two-state fit, raised by 9.35 °C to match UV melts. Conditions: sodium 0.088 M. In a few lines: as §1

With GCGGTCCTCCGC ((((....)))), the folding enthalpy in data set [1] was -28 kcal/mol. For the same sequence, the Tm in data set [2] was determined as 58.5 °C.
On the same counts, the results for GACCCCCCGAAAGGGGTC (((..(((....)))))) are -15.2 kcal/mol and 57.2 °C.
On to GATCATAGTGATGATC ((((((....)))))), for which, in data set [1], the folding enthalpy is -36.5 kcal/mol. Also, the Tm in data set [2] was 47.3 °C.
For the sequence GCGCGCGAAAGCGATCGC ((((((....)))..))), the folding enthalpy in data set [1] was -18.5 kcal/mol. Further, the Tm in data set [2] was found to be 52.8 °C.
On the same counts, the results for GCGATGCGAAAGCTTTGC ((.(.((....)).).)) are -21.2 kcal/mol and 46.3 °C.
Regarding GGTAGCGGAAACGCTGTC (..((((....))))..), the folding enthalpy in data set [1] was -13.4 kcal/mol. Moreover, the Tm in data set [2] was 34.8 °C.
Consider GCTATTGGAAACAGTAGC ((((.((....)).)))), for which, in data set [1], the folding enthalpy is -30 kcal/mol. Besides, the Tm in data set [2] was 42.9 °C.
Take GATCGACTAATCGATC ((((((....)))))): the folding enthalpy in data set [1] was -30.3 kcal/mol. Moreover, in data set [2], the Tm was determined as 49.9 °C.
Turning to GCGGACCCGAAAGGGCGC (((..(((....)))))), the folding enthalpy in data set [1] was -18 kcal/mol. In addition, the Tm in data set [2] was 59.5 °C.
As for GATCGTGGAAACACAATC (((.(((....))).))), in data set [1], the folding enthalpy is -17.6 kcal/mol. Also, in data set [2], the Tm worked out at 34.3 °C.
GCTTCCGAAAGGAGAAGC ((((((....)))..))): in data set [1], the folding enthalpy was -25.6 kcal/mol. In addition, the Tm in data set [2] was found to be 45.7 °C.
On the same counts, the results for GACACCGAAAGGTTAGTC ((((((....)))..))) are -20.4 kcal/mol and 37.5 °C.
Consider GGTGTGGGAAACCGTACC (((..((....))..))), for which the folding enthalpy in data set [1] is -24.1 kcal/mol. The Tm in data set [2] is 36.8 °C.
As for GTCGGCGAAAGCCAGAC ((((((....))).))), the folding enthalpy in data set [1] is -16.4 kcal/mol. Besides, the Tm in data set [2] came out at 59.4 °C.
For AGAATCAGAAATGGTTCT ((((.((....)).)))), in data set [1], the folding enthalpy was -26.5 kcal/mol. For the same sequence, the Tm in data set [2] stood at 30.6 °C.
Consider GGGACCTCGAAAGAGCCC (((..(((....)))))), for which the folding enthalpy in data set [1] was -19.4 kcal/mol. For the same sequence, in data set [2], the Tm amounted to 35.3 °C.
Turning to GGTAACGAAAGTTATACC ((((((....)))..))), the folding enthalpy in data set [1] is -22.1 kcal/mol. The Tm in data set [2] worked out at 32.6 °C.
In the case of GGCACTGGAAACAGCGCC (((.(((....))).))), the folding enthalpy in data set [1] was -46.1 kcal/mol. In data set [2], the Tm came out at 54 °C.
Take GATGACGAAAGTCCTATC ((((((....)))..))): in data set [1], the folding enthalpy was -9.62 kcal/mol. Further, in data set [2], the Tm was found to be 24 °C.
On the same counts, the results for GAGGGAGGAAACTCCTTC ((.((((....)))).)) are -19.7 kcal/mol and 38.3 °C.
On the same counts, the results for GTGGCTCGAAAGAGTCAC (((.(((....))).))) are -49.6 kcal/mol and 63.8 °C.
GAAGGCGAAAGCCATTC ((((((....))).))): the folding enthalpy in data set [1] is -10.4 kcal/mol. Further, the Tm in data set [2] amounted to 39.7 °C.
GCTAGGCGAAAGCATTGC ((.(.((....)).).)): in data set [1], the folding enthalpy is -19.2 kcal/mol. Moreover, the Tm in data set [2] stood at 42.1 °C.
Consider GATCAGCTTGCTGATC ((((((....)))))), for which, in data set [1], the folding enthalpy is -47.5 kcal/mol. Besides, in data set [2], the Tm is 68.8 °C.
On the same counts, the results for GATGCTGAAAAGCATC ((((((....)))))) are -39.1 kcal/mol and 63 °C.
Consider GCATGACCGAAAGGTTGC (((..(((....)))))), for which, in data set [1], the folding enthalpy is -18.6 kcal/mol. In data set [2], the Tm came to 41.5 °C.
As to GCGATCGAAAGATGACGC ((((((....)))..))), in data set [1], the folding enthalpy is -28.3 kcal/mol. In addition, the Tm in data set [2] came out at 44.1 °C.
Turning to GCTCACCCGAAAGGGAGC (((..(((....)))))), in data set [1], the folding enthalpy was -19.4 kcal/mol. For the same sequence, the Tm in data set [2] turned out to be 50.2 °C.
For the sequence GATCCCCTGAGGGATC ((((((....)))))), the folding enthalpy in data set [1] is -31.8 kcal/mol. Also, in data set [2], the Tm was found to be 61.9 °C.
Consider GGGTCCGAAAGGATCCCC ((((((....)))..))), for which the folding enthalpy in data set [1] is -14.6 kcal/mol. For the same sequence, the Tm in data set [2] came to 60.5 °C.
The matching figures for GATCATGTCTATGATC ((((((....)))))): -38.9 kcal/mol and 53.1 °C.
As for GGAGACGAAAGTCTTCC ((((((....))).))), the folding enthalpy in data set [1] was -18 kcal/mol. Also, the Tm in data set [2] amounted to 50.9 °C.
On the same counts, the results for GATGAGGGAAACCTTATC (((.(((....))).))) are -28.9 kcal/mol and 35.7 °C.
Take GGCTCCGAAAGGAGAGCC ((((((....)))..))): the folding enthalpy in data set [1] was -20.7 kcal/mol. In addition, in data set [2], the Tm amounted to 55.6 °C.
Take GCAGGGCGAAAGCTTTGC (((..((....))..))): in data set [1], the folding enthalpy is -19.8 kcal/mol. Further, the Tm in data set [2] turned out to be 50.7 °C.
In the case of GTGGGTACGAAAGTACAC (((..(((....)))))), the folding enthalpy in data set [1] was -31.6 kcal/mol. Moreover, the Tm in data set [2] came to 55 °C.
For the sequence GTTGACGAAAGTCTAAC ((((((....))).))), in data set [1], the folding enthalpy was -14.7 kcal/mol. The Tm in data set [2] worked out at 39.7 °C.
Consider GATGCCCGAAAGGGTATC (((.(((....))).))), for which the folding enthalpy in data set [1] is -29.8 kcal/mol. Besides, in data set [2], the Tm is 58.2 °C.
Consider GCACCCGGAAACGGGTAC (.(((((....))))).), for which, in data set [1], the folding enthalpy is -12.7 kcal/mol. Moreover, the Tm in data set [2] is 45.1 °C.
Take GATTTGGGAAACCAAATC (((((((....))))))): in data set [1], the folding enthalpy is -40.9 kcal/mol. The Tm in data set [2] came to 55 °C.
Consider GCCGACGAAAGTCAAGGC ((((((....)))..))), for which, in data set [1], the folding enthalpy was -31.1 kcal/mol. Also, in data set [2], the Tm came out at 55.1 °C.
On to GTGTGCGAAAGCAGCAC ((((((....))).))), for which the folding enthalpy in data set [1] was -20.1 kcal/mol. The Tm in data set [2] was 52.5 °C.
On the same counts, the results for GCCACGACGAAAGTCGGC (((..(((....)))))) are -10.2 kcal/mol and 44.1 °C.
In the case of GATCGAGTGTTCGATC ((((((....)))))), the folding enthalpy in data set [1] was -34.8 kcal/mol. Moreover, the Tm in data set [2] came out at 51.9 °C.
As for GCGTGAGCACGC ((((....)))), in data set [1], the folding enthalpy was -12.7 kcal/mol. Also, the Tm in data set [2] was found to be 62.6 °C.
With GCCGGCGAAAGCCTTGGC ((((((....)))..))), in data set [1], the folding enthalpy is -20.8 kcal/mol. The Tm in data set [2] was found to be 54.8 °C.
The matching figures for GATCTATAACTAGATC ((((((....)))))): -34.2 kcal/mol and 36.7 °C.
Take GATCTGTGTGCAGATC ((((((....)))))): in data set [1], the folding enthalpy is -46.9 kcal/mol. The Tm in data set [2] was determined as 56.4 °C.
GGCGGCGAAAGCCGAGCC ((((((....)))..))): the folding enthalpy in data set [1] was -12.3 kcal/mol. In data set [2], the Tm turned out to be 58 °C.
On the same counts, the results for GGTTGTGGAAACGCAATC (.(((.(....).))).) are -20.6 kcal/mol and 35.7 °C.
For GGTGCGCCGAAAGGCACC (((..(((....)))))), the folding enthalpy in data set [1] was -13.2 kcal/mol. Further, the Tm in data set [2] turned out to be 51.6 °C.
On the same counts, the results for GCAATACGAAAGTATGC (((.(((....)))))) are -29.4 kcal/mol and 50.6 °C.
On the same counts, the results for GCGACGCCGAAAGGCCGC (((..(((....)))))) are -19.1 kcal/mol and 58.1 °C.
For the sequence GGTGTAGGAAACTGCACC ((((.((....)).)))), in data set [1], the folding enthalpy was -44.5 kcal/mol. Further, the Tm in data set [2] came out at 52.7 °C.
GCTATCCGAAAGGAAGC (((.(((....)))))): in data set [1], the folding enthalpy is -23.2 kcal/mol. Moreover, the Tm in data set [2] is 46 °C.
Turning to GATCTACAGCTAGATC ((((((....)))))), the folding enthalpy in data set [1] was -31.8 kcal/mol. Further, in data set [2], the Tm is 35.1 °C.
With GATGAAGCGAAAGCTATC (((..(((....)))))), in data set [1], the folding enthalpy was -10.4 kcal/mol. In data set [2], the Tm is 28.4 °C.
On to GGCTTAGGAAACCAAGCC (((((.(....).))))), for which the folding enthalpy in data set [1] was -31.4 kcal/mol. Also, the Tm in data set [2] was found to be 47.4 °C.
Take GCCATGAAAATGGC (((((....))))): the folding enthalpy in data set [1] is -28.1 kcal/mol. In data set [2], the Tm was found to be 60.6 °C.
On the same counts, the results for GATCTGTGCTCAGATC ((((((....)))))) are -39 kcal/mol and 50.6 °C.
With GCCTGACCGAAAGGTGGC (((..(((....)))))), in data set [1], the folding enthalpy was -23.4 kcal/mol. For the same sequence, the Tm in data set [2] worked out at 51.2 °C.
On the same counts, the results for GAGTAGGGAAACCTGCTC (((.(((....))).))) are -34.5 kcal/mol and 48.5 °C.
GATCGAGGCATCGATC ((((((....)))))): the folding enthalpy in data set [1] is -41.8 kcal/mol. Further, in data set [2], the Tm is 58.5 °C.
Turning to ACTTGGAAACAAGT (((((....))))), in data set [1], the folding enthalpy was -17.8 kcal/mol. Further, the Tm in data set [2] turned out to be 38.4 °C.
In the case of GGCTACACGAAAGTGGCC (((..(((....)))))), the folding enthalpy in data set [1] is -24.3 kcal/mol. Further, the Tm in data set [2] stood at 51.6 °C.
With GCTCGTACGAAAGTAAGC (((..(((....)))))), in data set [1], the folding enthalpy was -4.48 kcal/mol. In addition, in data set [2], the Tm is 39.3 °C.
On the same counts, the results for GATCTGAATGCAGATC ((((((....)))))) are -30.7 kcal/mol and 47.3 °C.
Turning to GCGACGGGAAACCGCCGC (((.(((....))).))), the folding enthalpy in data set [1] is -45.2 kcal/mol. In addition, in data set [2], the Tm amounted to 64.2 °C.
As for GATCGGCTCACCGATC ((((((....)))))), in data set [1], the folding enthalpy was -38.8 kcal/mol. Further, the Tm in data set [2] came out at 57.4 °C.
On the same counts, the results for GGTACTGGAAACGGTACC (((((.(....).))))) are -40.9 kcal/mol and 50.4 °C.
On to GAGACGGGAAACCGCCTC (((.(((....))).))), for which the folding enthalpy in data set [1] was -33.7 kcal/mol. Also, the Tm in data set [2] came to 49.1 °C.
Take GATCAATTTGTTGATC ((((((....)))))): the folding enthalpy in data set [1] was -35.6 kcal/mol. The Tm in data set [2] worked out at 47.3 °C.
On to GATGTACGAAAGTATATC (((.(((....))).))), for which, in data set [1], the folding enthalpy is -30.7 kcal/mol. In data set [2], the Tm turned out to be 45.9 °C.
Regarding GCGAGGCGAAAGCCAAGC ((..(((....)))..)), in data set [1], the folding enthalpy was -20.5 kcal/mol. Besides, in data set [2], the Tm came to 69.2 °C.
